{"source": "ChEMBL document CHEMBL4765286", "about": "“Identification and development of non-cytotoxic cell death modulators: Impact of sartans and derivatives on PPARγ activation and on growth of imatinib-resistant chronic myelogenous leukemia cells” (Eur J Med Chem, 2020)", "key": {"[1]": {"system": "COS-7", "test": "Cytotoxicity against African green monkey COS7 cells assessed as effect on metabolic activity at 10 uM measured after 72 hrs by MTT assay", "assay_type": "ADME, cell-based", "conditions": "chlorocebus aethiops, cos-7, 72 h", "how_it_was_run": "(§1)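 COS-7 cells seeded at 2×10^3 per well in triplicate, grown 24 h, then exposed to test agent or DMSO vehicle (final DMSO ≤0.1%) for 72 h. Metabolic activity read with a modified MTT (EZ4U) kit. Background from FCS-containing medium plus substrate subtracted. Expressed relative to vehicle control set to 100%. Mean +SD of ≥3 independent experiments.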"}, "[2]": {"system": "COS-7", "test": "Cytotoxicity against African green monkey COS7 cells assessed as effect on metabolic activity at 20 uM measured after 72 hrs by MTT assay", "assay_type": "ADME, cell-based", "conditions": "chlorocebus aethiops, cos-7, 72 h", "how_it_was_run": "as §1"}, "[3]": {"test": "Modulation of cell death in imatinib-resistant human K562 cells assessed by increase in imatinib-mediated cell death in presence of presence of imatinib measured after 72 hrs by Propidium iodide stain based FACS assay (reference value: 17%)", "assay_type": "functional"}, "[4]": {"test": "Cytotoxicity against human HS5 cells assessed as cell death at 10 uM measured after 72 hrs by Propidium iodide stain based FACS analysis", "conditions": "hs5, 72 h", "how_it_was_run": "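HS-5 cells seeded at 0.5×10^5 per well and treated with compound or DMSO vehicle (final DMSO ≤0.1%) for 72 h. Harvested cells stained with PI/Triton-X100 for 2 h at 4 °C. Dead cells were counted by flow cytometry as nuclei in the sub-G1 window. Mean +SEM of ≥3 independent experiments.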"}, "[5]": {"target": "T1, Signal transducer and activator of transcription 5A (Homo sapiens) (UniProt P42229)", "T1 sequence (whole entry)": "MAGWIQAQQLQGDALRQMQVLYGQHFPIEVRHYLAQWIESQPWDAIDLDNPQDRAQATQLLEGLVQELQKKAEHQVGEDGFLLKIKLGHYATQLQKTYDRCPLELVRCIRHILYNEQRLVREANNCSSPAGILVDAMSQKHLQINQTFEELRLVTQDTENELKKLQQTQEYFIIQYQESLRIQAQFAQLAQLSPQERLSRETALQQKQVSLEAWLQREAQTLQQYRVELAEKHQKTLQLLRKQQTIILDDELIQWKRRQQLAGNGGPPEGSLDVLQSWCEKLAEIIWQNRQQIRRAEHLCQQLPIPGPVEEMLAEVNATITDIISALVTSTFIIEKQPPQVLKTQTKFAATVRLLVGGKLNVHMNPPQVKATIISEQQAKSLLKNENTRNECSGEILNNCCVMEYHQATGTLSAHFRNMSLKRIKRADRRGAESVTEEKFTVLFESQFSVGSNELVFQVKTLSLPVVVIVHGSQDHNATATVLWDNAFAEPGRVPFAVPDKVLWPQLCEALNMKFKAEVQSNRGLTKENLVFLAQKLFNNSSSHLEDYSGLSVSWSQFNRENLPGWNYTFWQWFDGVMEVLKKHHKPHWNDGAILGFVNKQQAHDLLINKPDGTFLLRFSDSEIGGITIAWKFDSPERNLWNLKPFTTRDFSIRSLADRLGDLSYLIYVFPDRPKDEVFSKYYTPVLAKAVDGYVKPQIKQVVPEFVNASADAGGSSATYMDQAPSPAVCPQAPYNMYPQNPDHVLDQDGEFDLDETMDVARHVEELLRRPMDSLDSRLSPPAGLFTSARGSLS", "test": "Inhibition of STAT5 in imatinib-resistant human K562 cells assessed as effect on STAT5 expression in presence of imatinib at 10 uM measured after 6 hrs by Western blot assay", "assay_type": "cell-based"}, "[6]": {"target": "T1, Signal transducer and activator of transcription 5A (Homo sapiens)", "test": "Inhibition of STAT5 phosphorylation in imatinib-resistant human K562 cells in presence of imatinib at 10 uM measured after 6 hrs by Western blot assay", "assay_type": "cell-based", "how_it_was_run": "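K562-resistant cells (a doxorubicin-resistant K562 subclone, KD225) kept in RPMI 1640 with 10% FCS. Cells received 1 µM imatinib alone or with 10 µM compound for 6 h. Immunoblots were probed for STAT5 and for pSTAT5 (Tyr694/699), with GAPDH as loading control, and developed by ECL. Densitometry was normalised to the imatinib-only control set to 100%.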"}, "[7]": {"test": "Modulation of cell death in imatinib-resistant human K562 cells assessed by increase in imatinib-mediated cell death in presence of presence of imatinib at 2.5 uM measured after 72 hrs by Propidium iodide stain based FACS assay (reference value: 17%)", "assay_type": "functional"}, "[8]": {"target": "T2, Peroxisome proliferator-activated receptor gamma (Homo sapiens, UniProt P37231)", "T2 sequence (P37231 whole entry)": "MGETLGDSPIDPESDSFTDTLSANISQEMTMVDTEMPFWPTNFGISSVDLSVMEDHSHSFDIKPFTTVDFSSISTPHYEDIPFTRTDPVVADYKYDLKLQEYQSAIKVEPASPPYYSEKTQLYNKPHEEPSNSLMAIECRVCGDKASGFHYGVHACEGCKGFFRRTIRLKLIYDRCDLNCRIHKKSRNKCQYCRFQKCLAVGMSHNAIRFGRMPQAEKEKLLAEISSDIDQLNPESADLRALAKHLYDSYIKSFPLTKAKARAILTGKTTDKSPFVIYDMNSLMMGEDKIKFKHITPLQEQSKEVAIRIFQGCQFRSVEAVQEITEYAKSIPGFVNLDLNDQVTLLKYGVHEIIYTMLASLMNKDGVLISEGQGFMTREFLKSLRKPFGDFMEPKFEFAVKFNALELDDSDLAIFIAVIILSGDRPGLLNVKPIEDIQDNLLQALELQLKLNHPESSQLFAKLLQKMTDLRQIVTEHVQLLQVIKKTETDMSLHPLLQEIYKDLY", "test": "Agonist activity at human PPARgammaDEF receptor expressed in african green monkey COS7 cells transfected with pGal5-TK-pGL3/pRenilla-CMV assessed as intrinsic activity measured after 39 hrs by dual luciferase reporter assay", "assay_type": "cell-based"}}, "note": "Calls of active or inactive are those of the source. The calls are words filed in the database; no cut-off is given here."}
{"smiles": "CCCc1nc2cccc(C(=O)O)c2n1Cc1ccc(-c2ccccc2C(=O)O)cc1", "values": [{"measurement": "Activity", "setting": "[1]", "result": "Non-Toxic"}, {"measurement": "Activity", "setting": "[2]", "result": "Non-Toxic"}, {"measurement": "Activity", "setting": "[3]", "result": 12, "unit": "%"}, {"measurement": "Activity", "setting": "[4]", "result": "Non-Toxic"}, {"measurement": "inhibition", "setting": "[5]", "result": "inactive"}, {"measurement": "inhibition", "setting": "[6]", "result": "inactive"}]}
{"smiles": "CCOc1nc2cccc(C(=O)OC(C)OC(=O)OC3CCCCC3)c2n1Cc1ccc(-c2ccccc2-c2nnn[nH]2)cc1", "note": "(centres undefined) [CANDESARTAN CILEXETIL]", "values": [{"measurement": "Activity", "setting": "[1]", "result": "Non-Toxic"}, {"measurement": "Activity", "setting": "[2]", "result": "Non-Toxic"}, {"measurement": "Activity", "setting": "[4]", "result": "Non-Toxic"}]}
{"smiles": "CCCc1nc(C(C)(C)O)c(C(=O)O)n1Cc1ccc(-c2ccccc2-c2nnn[nH]2)cc1", "note": "[OLMESARTAN]", "values": [{"measurement": "Activity", "setting": "[1]", "result": "Non-Toxic"}, {"measurement": "Activity", "setting": "[2]", "result": "Non-Toxic"}, {"measurement": "Activity", "setting": "[4]", "result": "Non-Toxic"}]}
{"smiles": "CCCc1nc2cccc(C(=O)OC)c2n1Cc1ccc(-c2ccccc2C(=O)OC)cc1", "values": [{"measurement": "Activity", "setting": "[1]", "result": "Non-Toxic"}, {"measurement": "Activity", "setting": "[2]", "result": "Non-Toxic"}, {"measurement": "Activity", "setting": "[3]", "result": 83, "unit": "%"}, {"measurement": "Activity", "setting": "[7]", "result": 50, "unit": "%"}, {"measurement": "Activity", "setting": "[4]", "result": "Non-Toxic"}, {"measurement": "inhibition", "setting": "[5]", "result": "inactive"}, {"measurement": "inhibition", "setting": "[6]", "result": "Active"}]}
{"smiles": "CCCc1nc2c(C(=O)OC)cccc2n1Cc1ccc(-c2ccccc2C(=O)OC)cc1", "values": [{"measurement": "Activity", "setting": "[1]", "result": "Non-Toxic"}, {"measurement": "Activity", "setting": "[2]", "result": 20, "unit": "%"}, {"measurement": "Activity", "setting": "[3]", "result": 83, "unit": "%"}, {"measurement": "Activity", "setting": "[7]", "result": 50, "unit": "%"}, {"measurement": "Activity", "setting": "[4]", "result": "Non-Toxic"}, {"measurement": "inhibition", "setting": "[5]", "result": "inactive"}, {"measurement": "inhibition", "setting": "[6]", "result": "Active"}]}
{"smiles": "CCCc1nc2c(C(=O)O)cccc2n1Cc1ccc(-c2ccccc2C(=O)O)cc1", "values": [{"measurement": "Activity", "setting": "[1]", "result": "Non-Toxic"}, {"measurement": "Activity", "setting": "[2]", "result": "Non-Toxic"}, {"measurement": "Activity", "setting": "[3]", "result": 12, "unit": "%"}, {"measurement": "Activity", "setting": "[4]", "result": "Non-Toxic"}, {"measurement": "inhibition", "setting": "[5]", "result": "inactive"}, {"measurement": "inhibition", "setting": "[6]", "result": "inactive"}]}
{"smiles": "CCCc1nc(C(C)(C)O)c(C(=O)OCc2oc(=O)oc2C)n1Cc1ccc(-c2ccccc2-c2nnn[nH]2)cc1", "note": "[OLMESARTAN MEDOXOMIL]", "values": [{"measurement": "Activity", "setting": "[1]", "result": "Non-Toxic"}, {"measurement": "Activity", "setting": "[2]", "result": "Non-Toxic"}, {"measurement": "Activity", "setting": "[4]", "result": "Non-Toxic"}]}
{"smiles": "CCCCc1nc(Cl)c(CO)n1Cc1ccc(-c2ccccc2-c2nn[nH]n2)cc1", "note": "[LOSARTAN]", "values": [{"measurement": "Activity", "setting": "[1]", "result": "Non-Toxic"}, {"measurement": "Activity", "setting": "[2]", "result": "Non-Toxic"}, {"measurement": "Activity", "setting": "[4]", "result": "Non-Toxic"}]}
{"smiles": "CCc1ccc(CCOc2ccc(CC3SC(=O)NC3=O)cc2)nc1", "note": "(centres undefined) [PIOGLITAZONE]", "values": [{"measurement": "Activity", "setting": "[1]", "result": "Non-Toxic"}, {"measurement": "Activity", "setting": "[2]", "result": "Non-Toxic"}, {"measurement": "Activity", "setting": "[4]", "result": "Non-Toxic"}]}
{"smiles": "CCCc1nc2c(C(=O)O)cccc2n1Cc1ccc(-c2ccccc2C(=O)OC)cc1", "values": [{"measurement": "Activity", "setting": "[1]", "result": "Non-Toxic"}, {"measurement": "Activity", "setting": "[2]", "result": "Non-Toxic"}, {"measurement": "Activity", "setting": "[3]", "result": 56, "unit": "%"}, {"measurement": "Activity", "setting": "[4]", "result": "Non-Toxic"}, {"measurement": "inhibition", "setting": "[5]", "result": "inactive"}, {"measurement": "inhibition", "setting": "[6]", "result": "Active"}]}
{"smiles": "CCCc1nc2c(C)cc(-c3nc4ccccc4n3C)cc2n1Cc1ccc(-c2ccccc2C(=O)O)cc1", "note": "[TELMISARTAN]", "values": [{"measurement": "Activity", "setting": "[1]", "result": "Non-Toxic"}, {"measurement": "Activity", "setting": "[2]", "result": "Non-Toxic"}, {"measurement": "Activity", "setting": "[3]", "result": 63, "unit": "%"}, {"measurement": "Activity", "setting": "[4]", "result": "Non-Toxic"}, {"measurement": "inhibition", "setting": "[5]", "result": "inactive"}, {"measurement": "inhibition", "setting": "[6]", "result": "Active"}]}
{"smiles": "CCOc1nc2cccc(C(=O)O)c2n1Cc1ccc(-c2ccccc2-c2nnn[nH]2)cc1", "note": "[CANDESARTAN]", "values": [{"measurement": "Activity", "setting": "[1]", "result": "Non-Toxic"}, {"measurement": "Activity", "setting": "[2]", "result": "Non-Toxic"}, {"measurement": "Activity", "setting": "[3]", "result": 42, "unit": "%"}, {"measurement": "Activity", "setting": "[4]", "result": "Non-Toxic"}]}
{"smiles": "CCCc1nc2c(C)cc(-c3nc4ccccc4n3C)cc2n1Cc1ccc(-c2ccccc2C(N)=O)cc1", "values": [{"measurement": "EC50", "setting": "[8]", "result": 9.1, "unit": "µM"}, {"measurement": "Activity", "setting": "[1]", "result": "Non-Toxic"}, {"measurement": "Activity", "setting": "[2]", "result": "Non-Toxic"}, {"measurement": "Activity", "setting": "[3]", "result": 89, "unit": "%"}, {"measurement": "Activity", "setting": "[7]", "result": 50, "unit": "%"}, {"measurement": "Activity", "setting": "[4]", "result": "Non-Toxic"}, {"measurement": "inhibition", "setting": "[5]", "result": "inactive"}, {"measurement": "inhibition", "setting": "[6]", "result": "Active"}]}
{"smiles": "CCCCC1=NC2(CCCC2)C(=O)N1Cc1ccc(-c2ccccc2-c2nnn[nH]2)cc1", "note": "[IRBESARTAN]", "values": [{"measurement": "Activity", "setting": "[1]", "result": "Non-Toxic"}, {"measurement": "Activity", "setting": "[2]", "result": "Non-Toxic"}, {"measurement": "Activity", "setting": "[3]", "result": 31, "unit": "%"}, {"measurement": "Activity", "setting": "[4]", "result": "Non-Toxic"}]}
